Experimental data: ChEMBL document CHEMBL4359813, “Synthesis and antimycobacterial activity of imidazo[1,2-b][1,2,4,5]tetrazines” (2019)
Activity calls are given as the source filed them. The rule behind the calls is not given here.

Experiments:
[1] = test system: Mycolicibacterium smegmatis; experiment: Antimycobacterial activity against Mycobacterium smegmatis atR37 assessed as decrease in drug resistance development at 5 ug/disc after 2 to 3 days by paper disc method; format: functional, organism-based
How it was run: (§1)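 Drug-resistant M. smegmatis mc2 155 mutants, isolated on M290 agar with 3.5-4× MIC of compound and resistance re-confirmed, grown in Middlebrook 7H9 (OADC, 0.1% Tween-80, 0.4% glycerol) to OD600 1.2. Diluted 1:9:10 culture:water:M290 and poured as top layer on M290 agar. Impregnated paper discs applied; 37 °C for 2–3 days. Halos measured to nearest 1 mm; triplicates, mean ± SD versus control strain.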

[2] = test system: Mycolicibacterium smegmatis; experiment: Antimycobacterial activity against Mycobacterium smegmatis atR8 assessed as decrease in drug resistance development at 5 ug/disc after 2 to 3 days by paper disc method; format: functional, organism-based; how it was run: as §1
[3] = test system: Mycolicibacterium smegmatis; experiment: Antimycobacterial activity against Mycobacterium smegmatis atR40 assessed as decrease in drug resistance development at 5 ug/disc after 2 to 3 days by paper disc method; format: functional, organism-based; how it was run: as §1
[4] = test system: Mycolicibacterium smegmatis; experiment: Antimycobacterial activity against Mycobacterium smegmatis atR19 assessed as decrease in drug resistance development at 5 ug/disc after 2 to 3 days by paper disc method; format: functional, organism-based
How it was run: (§2)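 Mutant M. smegmatis strains were grown in Middlebrook 7H9/OADC/Tween/glycerol to OD600 1.2. Cultures were diluted 1:9:10 (culture:water:M290) and overlaid on M290 agar. Commercial or impregnated paper discs were applied and plates incubated 2–3 days at 37 °C. Inhibition halos were measured to 1 mm, run in triplicate, mean ± SD.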

[5] = test system: Mycolicibacterium smegmatis; experiment: Antimycobacterial activity against Mycobacterium smegmatis atR2 assessed as decrease in drug resistance development at 5 ug/disc after 2 to 3 days by paper disc method; format: functional, organism-based; how it was run: as §2
[6] = test system: Mycolicibacterium smegmatis; experiment: Antimycobacterial activity against Mycobacterium smegmatis atR1 assessed as decrease in drug resistance development at 5 ug/disc after 2 to 3 days by paper disc method; format: functional, organism-based; how it was run: as §2
[7] = test system: Mycolicibacterium smegmatis; experiment: Antimycobacterial activity against Mycobacterium smegmatis atR10 assessed as decrease in drug resistance development at 5 ug/disc after 2 to 3 days by paper disc method; format: functional, organism-based; how it was run: as §2
[8] = test system: Mycolicibacterium smegmatis; experiment: Antimycobacterial activity against Mycobacterium smegmatis atR33 assessed as decrease in drug resistance development at 5 ug/disc after 2 to 3 days by paper disc method; format: functional, organism-based; how it was run: as §1
[9] = test system: Mycolicibacterium smegmatis; experiment: Antimycobacterial activity against Mycobacterium smegmatis atR11 assessed as decrease in drug resistance development at 5 ug/disc after 2 to 3 days by paper disc method; format: functional, organism-based; how it was run: as §2
[10] = test system: Mycolicibacterium smegmatis MC2 155; experiment: Inhibition of STPK in Mycobacterium smegmatis MC2 155 expressing aminoglycoside phophotransferase-8 assessed as growth inhibition at 350 microg/disk after 18 hrs by paper disk method
[11] = test system: Mycolicibacterium smegmatis; experiment: Antimycobacterial activity against Mycobacterium smegmatis atR17 assessed as decrease in drug resistance development at 5 ug/disc after 2 to 3 days by paper disc method; format: functional, organism-based; how it was run: as §2
[12] = test system: Mycolicibacterium smegmatis; experiment: Antimycobacterial activity against Mycobacterium smegmatis atR14 assessed as decrease in drug resistance development at 5 ug/disc after 2 to 3 days by paper disc method; format: functional, organism-based; how it was run: as §2
[13] = test system: Mycolicibacterium smegmatis MC2 155; experiment: Inhibition of STPK in Mycobacterium smegmatis MC2 155 expressing aminoglycoside phophotransferase-8 assessed as growth inhibition at 25 nmol/disk after 18 hrs in presence of kanamycin by paper disk method

Compound	Activity [1]	Activity [2]	Activity [3]	Activity [4]	Activity [5]	Activity [6]	Activity [7]	Activity [8]	Activity [9]	inhibition zone (IZ) [10] [mm]	Activity [11]	Activity [12]	inhibition zone (IZ) [13] [mm]
NC[C@H]1O[C@H](O[C@H]2[C@H](O)[C@@H](O[C@H]3O[C@H](CO)[C@@H](O)[C@H](N)[C@H]3O)[C@H](N)C[C@@H]2N)[C@H](O)[C@@H](O)[C@@H]1O	Active	Active	Active	Active	Active	Active	Active	Active	Active	9.3	Active	Active	–
CC(C)Sc1cnc2nnc(-n3ccnc3)nn12	–	–	–	–	–	–	–	–	–	–	–	–	13.8
